Test results taken from ChEMBL document CHEMBL1136954, “Toward the back-up of boceprevir (SCH 503034): discovery of new extended P4-capped ketoamide inhibitors of hepatitis C virus NS3 serine protease with improved potency and pharmacokinetic profiles” (J Med Chem, 2009).

Assays:
[1] = Cytotoxicity against human hepatocytes assessed as effect on GAPDH RNA level […]; format: cell-based, Hepatocyte
In short: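 Counter-screen for cellular toxicity measuring GAPDH; CC50 reported.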

[2] = system: Hepatitis C virus; assay: Antiviral activity against Hepatitis C virus genotype 1 infected in human hepatocytes by replicon assay; format: functional, Hepacivirus hominis; settings: genotype 1, Hepatocyte
In short: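 HCV genotype 1 replicon cell assay; EC90 reported, within 3-fold at 95% confidence for a single assay and within 2-fold for multiple assays.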

[3] = Inhibition of HCV NS4A-tethered single chain NS3 serine protease by spectrophotometric assay; design: species or system Hepacivirus hominis
In short: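 Continuous assay with NS4A-tethered single-chain NS3 serine protease; potency given as Ki*.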

| Ki [3] | SMILES | CC50 [1] | EC90 [2] |
| --- | --- | --- | --- |
| 0.008 µM | CC1(NC(=O)N[C@H](C(=O)N2C[C@H]3[C@@H](C2C(=O)NC(CC2CCC2)C(=O)C(N)=O)C3(C)C)C(C)(C)C)CCCCC1 (stereo not given in full) | > 5 µM | 0.2 µM |
| 0.044 µM | CC(C)[C@](C)(NC(=O)N[C@H](C(=O)N1C[C@H]2[C@@H]([C@H]1C(=O)NC(CC1CC1)C(=O)C(N)=O)C2(C)C)C(C)(C)C)C(=O)OCc1ccccc1 (mixture of isomers) | > 5 µM | 0.5 µM |
| 0.08 µM | C[C@@H](OC(=O)C1(NC(=O)N[C@H](C(=O)N2C[C@H]3[C@@H]([C@H]2C(=O)NC(CC2CC2)C(=O)C(N)=O)C3(C)C)C(C)(C)C)CCCCC1)c1ccccc1 (mixture of isomers) | > 5 µM | 0.6 µM |
| 0.059 µM | CC(C)[C@@H](Cc1ccccc1)NC(=O)N[C@H](C(=O)N1C[C@H]2[C@@H]([C@H]1C(=O)NC(CC1CC1)C(=O)C(N)=O)C2(C)C)C(C)(C)C (mixture of isomers) | > 5 µM | – |
| 0.29 µM | CC(C)[C@@](C)(NC(=O)N[C@H](C(=O)N1C[C@H]2[C@@H]([C@H]1C(=O)NC(CC1CC1)C(=O)C(N)=O)C2(C)C)C(C)(C)C)C(=O)OCc1ccccc1 (mixture of isomers) | > 5 µM | – |
| 0.01 µM | CC(C)(C)[C@H](NC(=O)N[C@H](C(=O)OCc1ccccc1)C1CC1)C(=O)N1C[C@H]2[C@@H]([C@H]1C(=O)NC(CC1CC1)C(=O)C(N)=O)C2(C)C (mixture of isomers) | > 5 µM | 0.02 µM |
| 0.031 µM | CC(C)(C)[C@H](NC(=O)NC1(C(=O)OCc2ccsc2)CCCCC1)C(=O)N1C[C@H]2[C@@H]([C@H]1C(=O)NC(CC1CC1)C(=O)C(N)=O)C2(C)C (mixture of isomers) | > 5 µM | 0.02 µM |
| 0.08 µM | CC(C)[C@H](NC(=O)N[C@H](C(=O)N1C[C@H]2[C@@H]([C@H]1C(=O)NC(CC1CC1)C(=O)C(N)=O)C2(C)C)C(C)(C)C)C(=O)O[C@H](C)c1ccccc1 (mixture of isomers) | > 5 µM | 0.6 µM |
| 0.11 µM | CC(C)(C)[C@H](NC(=O)NC1(C(=O)NS(=O)(=O)c2ccccc2)CCCCC1)C(=O)N1C[C@H]2[C@@H]([C@H]1C(=O)NC(CC1CC1)C(=O)C(N)=O)C2(C)C (mixture of isomers) | > 5 µM | 5 µM |
| 0.03 µM | COC(=O)C1(NC(=O)N[C@H](C(=O)N2C[C@H]3[C@@H]([C@H]2C(=O)NC(CC2CC2)C(=O)C(N)=O)C3(C)C)C(C)(C)C)CCCCC1 (mixture of isomers) | > 5 µM | 0.2 µM |
| 0.039 µM | CC(C)(C)[C@H](NC(=O)NC1(C(=O)OCc2ccoc2)CCCCC1)C(=O)N1C[C@H]2[C@@H]([C@H]1C(=O)NC(CC1CC1)C(=O)C(N)=O)C2(C)C (mixture of isomers) | > 5 µM | 0.02 µM |
| 0.21 µM | CC(C)(NC(=O)N[C@H](C(=O)N1C[C@H]2[C@@H]([C@H]1C(=O)NC(CC1CC1)C(=O)C(N)=O)C2(C)C)C(C)(C)C)C(=O)OCc1ccccc1 (mixture of isomers) | > 5 µM | 1.48 µM |
| 0.009 µM | CC1(NC(=O)N[C@H](C(=O)N2C[C@H]3[C@@H]([C@H]2C(=O)NC(CC2CC2)C(=O)C(N)=O)C3(C)C)C(C)(C)C)CCCCC1 (mixture of isomers) | > 5 µM | 0.2 µM |
| 0.05 µM | CO/N=C(\c1ccccc1)[C@@H](NC(=O)N[C@H](C(=O)N1C[C@H]2[C@@H]([C@H]1C(=O)NC(CC1CC1)C(=O)C(N)=O)C2(C)C)C(C)(C)C)C(C)C (mixture of isomers) | > 5 µM | – |
| 0.1 µM | CC(C)(C)[C@H](NC(=O)NC1(C(=O)c2ccccc2)CCCCC1)C(=O)N1C[C@H]2[C@@H]([C@H]1C(=O)NC(CC1CC1)C(=O)C(N)=O)C2(C)C (mixture of isomers) | > 5 µM | 2 µM |
| 0.06 µM | CO[C@H](c1ccccc1)[C@@H](NC(=O)N[C@H](C(=O)N1C[C@H]2[C@@H]([C@H]1C(=O)NC(CC1CC1)C(=O)C(N)=O)C2(C)C)C(C)(C)C)C(C)C (mixture of isomers) | > 5 µM | – |
| 0.028 µM | CC(C)(C)[C@H](NC(=O)NC1(C(=O)OCc2ccco2)CCCCC1)C(=O)N1C[C@H]2[C@@H]([C@H]1C(=O)NC(CC1CC1)C(=O)C(N)=O)C2(C)C (mixture of isomers) | > 5 µM | 0.03 µM |
| 0.05 µM | C=C(c1ccccc1)[C@@H](NC(=O)N[C@H](C(=O)N1C[C@H]2[C@@H]([C@H]1C(=O)NC(CC1CC1)C(=O)C(N)=O)C2(C)C)C(C)(C)C)C(C)C (mixture of isomers) | > 5 µM | – |
| 0.009 µM | CC(C)(C)[C@H](NC(=O)NC1(C(=O)O)CCCCC1)C(=O)N1C[C@H]2[C@@H]([C@H]1C(=O)NC(CC1CC1)C(=O)C(N)=O)C2(C)C (mixture of isomers) | > 5 µM | 5 µM |
| 0.013 µM | CC(C)[C@H](NC(=O)N[C@H](C(=O)N1C[C@H]2[C@@H]([C@H]1C(=O)NC(CC1CC1)C(=O)C(N)=O)C2(C)C)C(C)(C)C)C(=O)C1CCCCC1 (mixture of isomers) | > 5 µM | 0.2 µM |
| 0.02 µM | CC(C)[C@H](NC(=O)N[C@H](C(=O)N1C[C@H]2[C@@H]([C@H]1C(=O)NC(CC1CC1)C(=O)C(N)=O)C2(C)C)C(C)(C)C)C(=O)C1CCC1 (mixture of isomers) | > 5 µM | 0.35 µM |
| 0.01 µM | CC(C)[C@H](NC(=O)N[C@H](C(=O)N1C[C@H]2[C@@H]([C@H]1C(=O)NC(CC1CC1)C(=O)C(N)=O)C2(C)C)C(C)(C)C)c1nnn[nH]1 (mixture of isomers) | > 5 µM | 1 µM |
| 0.012 µM | CC(C)[C@H](NC(=O)N[C@H](C(=O)N1C[C@H]2[C@@H]([C@H]1C(=O)NC(CC1CC1)C(=O)C(N)=O)C2(C)C)C(C)(C)C)C(=O)C(C)(C)C (mixture of isomers) | > 5 µM | 0.2 µM |
| 0.027 µM | C=CCNC(=O)C(=O)C(CC1CC1)NC(=O)[C@@H]1[C@@H]2[C@H](CN1C(=O)[C@@H](NC(=O)N[C@H](C(=O)C1CC1)C1CCCCC1)C(C)(C)C)C2(C)C (mixture of isomers) | > 5 µM | 0.45 µM |
| 0.01 µM | CC(C)(C)[C@H](NC(=O)N[C@H](C(=O)OCc1ccccc1)C1CCCCC1)C(=O)N1C[C@H]2[C@@H]([C@H]1C(=O)NC(CC1CC1)C(=O)C(N)=O)C2(C)C (mixture of isomers) | > 5 µM | 0.02 µM |
| 0.012 µM | CC(C)C(=O)[C@@H](NC(=O)N[C@H](C(=O)N1C[C@H]2[C@@H]([C@H]1C(=O)NC(CC1CC1)C(=O)C(N)=O)C2(C)C)C(C)(C)C)C(C)C (mixture of isomers) | > 5 µM | 0.15 µM |
| 0.077 µM | CC(C)[C@H](NC(=O)N[C@H](C(=O)N1C[C@H]2[C@@H]([C@H]1C(=O)NC(CC1CC1)C(=O)C(N)=O)C2(C)C)C(C)(C)C)[C@H](O)c1ccccc1 (mixture of isomers) | > 5 µM | – |
